Tested on: NIH3T3
Assay: Cytotoxicity against mouse NIH/3T3 cells after 48 hrs by MTT assay
Assay type: cell-based
Conditions: NIH3T3, 48 h
How it was run: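 NIH 3T3 mouse embryonic fibroblasts kept in DMEM + 10% FBS at 37 °C, 5% CO2. Seeded at 10,000 cells/well in medium with 5% FBS and left 24 h to attach. Compounds dissolved in DMSO, diluted in serum-free medium, serial concentrations, 48 h exposure, triplicates. MTT (5 mg/mL stock) added for 4 h, formazan taken up in DMSO, A570 read. Viability calculated as % of untreated control; IC50 taken from the dose curve.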

Row | SMILES | IC50
1 | Cc1nnc(Sc2c(-c3ccc(Br)cc3)nc3ccccc3c2-c2ccccc2)s1 | 2.05 mM
2 | Cc1nnc(Sc2c(-c3ccc(Cl)cc3)nc3ccccc3c2-c2ccccc2)s1 | 1.26 mM

Source: ChEMBL document CHEMBL1828510, “Synthesis of 3-heteroarylthioquinoline derivatives and their in vitro antituberculosis and cytotoxicity studies” (Eur J Med Chem, 2011)
